Activity calls are given as the source filed them. No cut-off for these calls is given here.
Columns and labels:
[1] = molecular target: T1, Geranylgeranyl pyrophosphate synthase (Homo sapiens) (UniProt O95749); assay: Inhibition of GGPPs in human RPMI8226 cells assessed as disruption of Rap1a geranylgeranylation measured after 48 hrs by immunoblot analysis; assay type: cell-based
T1 sequence (whole entry): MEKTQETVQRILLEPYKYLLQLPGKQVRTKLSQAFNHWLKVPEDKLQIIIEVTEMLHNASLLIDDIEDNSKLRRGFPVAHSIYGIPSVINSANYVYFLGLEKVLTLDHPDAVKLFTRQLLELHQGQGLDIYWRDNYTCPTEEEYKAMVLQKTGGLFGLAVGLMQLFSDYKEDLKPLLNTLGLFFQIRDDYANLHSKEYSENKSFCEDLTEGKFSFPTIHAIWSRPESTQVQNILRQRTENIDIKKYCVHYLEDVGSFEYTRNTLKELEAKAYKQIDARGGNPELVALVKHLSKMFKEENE
Outline: (§1)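 Whole-cell lysates made in RIPA buffer (0.15 M NaCl, 1% deoxycholate, 0.1% SDS, 1% Triton X-100, 0.05 M Tris HCl) with protease/phosphatase inhibitors; protein by BCA; equal protein run on SDS-PAGE, PVDF transfer, primary antibodies, HRP secondaries, ECL detection of Rap1a with β-tubulin as loading reference.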

[2] = molecular target: T2, Farnesyl pyrophosphate synthase (Homo sapiens, UniProt P14324); assay: Inhibition of FDPS (unknown origin) using [14C] IPP and GPP as substrate preincubated for 10 mins followed by substrate addition and measured after 30 min by scintillation counting method
T2 sequence (P14324 whole entry): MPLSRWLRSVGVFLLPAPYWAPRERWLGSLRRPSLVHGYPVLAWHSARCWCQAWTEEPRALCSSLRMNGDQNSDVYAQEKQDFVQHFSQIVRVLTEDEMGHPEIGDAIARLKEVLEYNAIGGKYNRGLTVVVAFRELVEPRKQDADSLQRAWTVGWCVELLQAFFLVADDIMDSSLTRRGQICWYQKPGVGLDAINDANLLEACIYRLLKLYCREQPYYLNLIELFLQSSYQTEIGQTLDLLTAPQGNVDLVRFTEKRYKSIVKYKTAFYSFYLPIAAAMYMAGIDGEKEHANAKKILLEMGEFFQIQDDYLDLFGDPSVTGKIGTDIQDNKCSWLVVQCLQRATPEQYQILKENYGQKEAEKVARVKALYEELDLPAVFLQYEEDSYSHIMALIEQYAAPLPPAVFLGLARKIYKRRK
Outline: (§2)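 Recombinant enzyme donated by outside labs, assayed by a previously described method; each concentration run in duplicate over multiple concentrations, three independent experiments.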

[3] = molecular target: T3, Geranylgeranyl pyrophosphate synthase (Homo sapiens, UniProt O95749); assay: Inhibition of GGDPS (unknown origin) using [14C] IPP and FPP as substrate preincubated for 10 mins followed by substrate addition and measured after 30 min by scintillation counting method; outline: as §2
T3 sequence (O95749 whole entry): T1 sequence (whole entry)

Homo sapiens = organism: Homo sapiens; assay: Selectivity ratio of IC50 for FDPS (unknown origin) to IC50 for GGDPS (unknown origin)
[4] = molecular target: T1, Geranylgeranyl pyrophosphate synthase (Homo sapiens); assay: Inhibition of GGPPs in human RPMI8226 cells assessed as disruption of Rab geranylgeranylation by ELISA; assay type: cell-based
[5] = molecular target: T1, Geranylgeranyl pyrophosphate synthase (Homo sapiens); assay: Inhibition of GGPPs in human MM1S cells assessed as disruption of Rap1a geranylgeranylation at 1 to 10 uM after 48 hrs by immunoblot analysis; assay type: cell-based; outline: as §1
[6] = molecular target: T1, Geranylgeranyl pyrophosphate synthase (Homo sapiens); assay: Inhibition of GGPPs in human RPMI8226 cells assessed as disruption of Rap1a geranylgeranylation at 1 to 10 uM after 48 hrs by immunoblot analysis; assay type: cell-based; outline: as §1

SMILES | inhibition [1] | IC50 [2] | IC50 [3] | Ratio IC50 (Homo sapiens) | MEC [4] | inhibition [4] | inhibition [5] | inhibition [6]
C/C(=C/CCn1cc(CC(C)(P(=O)(O)O)P(=O)(O)O)nn1)CC/C=C(\C)CO | Dose-dependent effect | 81.4 µM | 0.67 µM | 121 | 0.25 µM | Dose-dependent effect |  | 
CC(=CCn1cc(CC(P(=O)(O)O)P(=O)(O)O)nn1)CC/C=C(\C)CO | Dose-dependent effect | 91.2 µM | 11.6 µM | 8 | 10 µM | Dose-dependent effect | Active | Active

— ChEMBL document CHEMBL4304801, “ω-Hydroxy isoprenoid bisphosphonates as linkable GGDPS inhibitors” (Bioorg Med Chem Lett, 2019)
